Screens deposited in PubChem BioAssay by SRMLSC.
Lung fibro prol: antiproliferative effect on LL 47 fibroblasts – human, LL 47 cells, CellTiter-Glo luminescence, primary screen; AID 719, 2007; LL 47 human lung fibroblast viability, ATP luminescence; hits give low values; 85,000 tested, 1.1% active; viability, % at 10 µM;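 active = viability at or below 50% in the single dose screen; inactive = viability above 50%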;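 also: compound exposure lasted 72 h before the ATP readout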
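Test system: LL 47 human lung fibroblasts / Incubation: 72 h compound exposure at 37 °C after overnight plating / Technique: luminescent ATP detection, CellTiter-Glo / Compound dosing: 0.1% DMSO in all compound wells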
PTEN del growth: growth suppression of PTEN-null HCT116, primary screen, cell-based, CellTiter-Glo; 140,000 tested, 1.2% active; AID 827, 2007; viability, % at 10 µM; HCT116 PTEN-null viability, 60 h; hits give low values;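 active = viability at or below a set limit, 4 SD under the median of all tested compounds, cut at about 3.7% in these data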;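 also: PTEN knockout HCT116 line with beta catenin targeted HCT116 as companion control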
H69AR growth 86K: proliferation blockers of H69AR lung cancer cells, primary screen, cell-based, human, 86K library. H69AR lung tumor viability, ATP luminescence, 72 h; hits give low values. viability, % at 10 µM. 85,000 tested, 6% active. AID 598, 2007;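 active = viability at or below 40%; inactive = viability above 40%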;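 also: multidrug resistant small cell line overexpressing MRP-1 efflux transporter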
HUVEC prolif 384: inhibitors of HUVEC proliferation, primary screen, cell-based, 384-well | CellTiter-Glo luminescence, 72 h; hits give low values | viability, % at 10 µM (by protocol) | 86,000 tested, 1.1% active | AID 648, 2007;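 active = viability at or below 30%; inactive = viability above 30%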
bCat KO growth: primary screen for growth suppressors in beta-catenin knockout HCT116 cells (colon tumor, human) | viability, % at 10 µM | 140,000 tested, 1.5% active | HCT116 beta-catenin knockout viability, CellTiter-Glo, 60 h; hits give low values;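 active = viability at or under a set limit, the compound median less 4 SD, cut at about 6% in these data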
Each line names hits and unclear results; the compound was inactive in the other large screens. This is one part of a sample in which hits are shown more often than they occur.

Cc1cc(C)cc(OCC(=O)OCC(=O)c2c(N)n(C)c(=O)n(C)c2=O)c1	none
CCOc1cc(/C=N\NC(=O)Cn2nc([N+](=O)[O-])cc2C)ccc1OCc1cccc2ccccc12	H69AR growth 86K 16.4
Cc1ccc(-c2nn(C)c(=O)c3ccccc23)cc1CO	none (no result: Lung fibro prol, H69AR growth 86K, HUVEC prolif 384)
CN(C)c1ncc(C2=C(Cl)C(=O)C(N3CCCC3)=C(Cl)C2=O)s1	PTEN del growth 1.6, HUVEC prolif 384 23, bCat KO growth 1.4
CCOc1cc2[nH]c(=O)n(Cc3cccc(OC)c3)c(=O)c2cc1OCC	H69AR growth 86K 21
Cn1c(=O)[nH]c(=O)c2c1nc(N1CCN(c3cccc(Cl)c3)CC1)n2CCCc1ccccc1	none (no result: H69AR growth 86K)
COC(=O)Sc1nc(N2CCOCC2)c2c(c1C#N)CC(C)(C)OC2	none
COc1ccc(/C=C/c2nnc(NC(=O)COc3ccc(C)cc3)s2)cc1	none (no result: Lung fibro prol, H69AR growth 86K, HUVEC prolif 384)
COC(=O)c1[nH]c2ccc(Br)cc2c1NC(=O)CN1CCCc2ccccc21	H69AR growth 86K 21
O=C(Nc1ccc2oc(-c3ccccc3Cl)nc2c1)c1ncn[nH]1	none
Cc1onc(-c2c(F)cccc2Cl)c1C(=O)Nc1sc2c(c1C#N)CCC(C(C)(C)C)C2 (stereo not drawn)	none
CC1CCCN(Cc2c(O)ccc3c(=O)c(-c4nc5ccccc5s4)c(N)oc23)C1 (stereo not drawn)	PTEN del growth 0.9, bCat KO growth 1.0 (no result: Lung fibro prol, H69AR growth 86K, HUVEC prolif 384)
Cc1nc2ccccc2nc(C)c1=NOCc1ccccc1Cl	none (no result: Lung fibro prol, H69AR growth 86K, HUVEC prolif 384)
CCOC(=O)N1CCN(C(=O)c2ccc3c(c2)sc2nc(-c4ccc(OC)cc4)cn23)CC1	none (no result: Lung fibro prol, H69AR growth 86K, HUVEC prolif 384)
COc1ccc2nc(NC(=O)CSC3=NCCS3)sc2c1	HUVEC prolif 384 29.8
CCOc1cc(C(=O)Nc2cnccn2)cc(OCC)c1OCC	H69AR growth 86K 24
CCOC(=O)c1nnc(-c2ccccc2)nc1Sc1ccccc1Cl	H69AR growth 86K 0.6
COc1ccc(NC(C)=O)cc1NC(=O)CN1CCN(C(=O)c2ccco2)CC1	none (no result: Lung fibro prol, H69AR growth 86K, HUVEC prolif 384)
CC1(C)CCCN(C(=O)c2coc(=O)c(Br)c2)C1	H69AR growth 86K 7.0
Cc1nc2nc(C)c(CCC(=O)NC(C)c3ccc4c(c3)OCCO4)c(C)n2n1 (stereo not drawn)	none
COc1cccc(-n2nnnc2SCC(=O)c2cc(OC)ccc2OC)c1	none
Cn1c(NCC(O)c2ccccc2)nc2c1c(=O)n(Cc1ccc(Cl)c(Cl)c1)c(=O)n2C (stereo not drawn)	H69AR growth 86K 12.7 (no result: PTEN del growth, bCat KO growth)
O=C(CCC1CCCC1)c1c(O)c2ccccc2oc1=O	HUVEC prolif 384 1.8
O=C(NCc1cccnc1)c1sc2cc(Cl)ccc2c1Cl	none (no result: Lung fibro prol, H69AR growth 86K, HUVEC prolif 384)
CCCCN(C(=O)c1ccc(Cl)cc1)C1CC2CCC(C1)N2C (stereo not drawn)	H69AR growth 86K 36
COc1ccc(N/N=C(/N=Nc2nc(C)cc(=O)[nH]2)c2ccccc2)cc1	Lung fibro prol 16, H69AR growth 86K 27, HUVEC prolif 384 21
CN(C)c1ccc(N=C/C=C2/N(C)c3ccccc3C2(C)C)cc1	none (no result: Lung fibro prol, H69AR growth 86K, HUVEC prolif 384)
CCOC(=O)C1=C(N)n2c(s/c(=C/c3ccco3)c2=O)=C(C(=O)OC)C1c1ccco1 (stereo not drawn)	PTEN del growth 2.4, H69AR growth 86K 4.8, HUVEC prolif 384 13, bCat KO growth 2.2
Cc1noc2ncnc(Sc3ccccc3Cl)c12	H69AR growth 86K 2.0, HUVEC prolif 384 18
O=C(CN(Cc1cccs1)C(=O)CSc1nnc(COc2ccccc2)o1)NC1CCCCC1	H69AR growth 86K 39.5
O=C(Nc1ccc2cn[nH]c2c1)c1ccc(Cl)c(S(=O)(=O)N2CCOCC2)c1	none (no result: Lung fibro prol, H69AR growth 86K, HUVEC prolif 384)
CCOC(=O)c1cc(NC(=O)CSCCO)ccc1Cl	H69AR growth 86K 15
CC1Cc2cccc3c(O)c(C(=O)c4nn[nH]n4)c(=O)n1c23 (stereo not drawn)	none (no result: Lung fibro prol, H69AR growth 86K, HUVEC prolif 384)
Cc1cc(/C=C2\SC(=Nc3ccc(F)cc3)NC2=O)c(C)n1-c1ccc(S(N)(=O)=O)cc1	PTEN del growth 2.8 (no result: Lung fibro prol, H69AR growth 86K, HUVEC prolif 384)
Cc1c(CC(C)C)nc(N)c(C#N)c1-c1ccccc1	H69AR growth 86K 24
CC(=O)Nc1ccc2c(c1)C(=O)c1ccccc1C2=O	none (no result: Lung fibro prol, H69AR growth 86K, HUVEC prolif 384)
CC(C)(C)n1nnnc1C(c1cccnc1)N(Cc1ccccc1)Cc1cccs1 (stereo not drawn)	H69AR growth 86K 6.6
Cc1cccn2c(=O)c3cc(C(=O)NC(C)c4ccccc4)c(=N)n(CCCn4ccnc4)c3nc12 (stereo not drawn)	H69AR growth 86K 12 (no result: PTEN del growth, bCat KO growth)
CSc1nnc2n(-c3ccc(C)cc3)c(=O)c3c4c(sc3n12)COC(C(C)C)C4 (stereo not drawn)	Lung fibro prol 36.6, H69AR growth 86K 36.2
Cc1ccc(-c2noc(C3CCN(S(=O)(=O)c4ccc5c(c4)OCCO5)CC3)n2)o1	H69AR growth 86K 40
COc1cc(OC)cc(-c2nnc(Nc3nc4c(F)cccc4s3)o2)c1	none
CCOC(=O)c1cc2sc(C)cc2n1CC(=O)NCc1ccc(F)cc1	H69AR growth 86K 30
CC(=O)Nc1ccc(NC(=O)COC(=O)c2c(C)nn(-c3ccccc3)c2C)cc1	none (no result: Lung fibro prol, H69AR growth 86K, HUVEC prolif 384)
Cc1cccc(NC2=Nc3ccccc3N3C2=Nc2c(c(C)nn2-c2ccccc2)C3c2ccc(O)c(O)c2)c1 (stereo not drawn)	Lung fibro prol 45, PTEN del growth 1.1, H69AR growth 86K 1.1, bCat KO growth 2.3
COc1ccc(CC(=O)NNc2ncnc3c2cnn3-c2ccc(C)cc2)cc1OC	none (no result: Lung fibro prol, H69AR growth 86K, HUVEC prolif 384)
Cc1cc(C)n2nc(SCC(=O)Nc3c(C)nn(-c4ccccc4)c3C)nc2n1	none
CCCCCCn1c(CN2CCCCC2CC)nc2c1c(=O)n(C)c(=O)n2C (stereo not drawn)	none
CCCCOc1cccc(C2C(C(=O)c3cccs3)=C(O)C(=O)N2Cc2cccnc2)c1 (stereo not drawn)	none (no result: Lung fibro prol, H69AR growth 86K, HUVEC prolif 384)
CCCS(=O)(=O)c1c(S(=O)(=O)CCC)c2c3ccccc3ccn2c1C(N)=O	none
COC(=O)c1[nH]c2cc(C)ccc2c1NC(=O)CN1CCN(C(=O)c2ccco2)CC1	none
COc1ccc2c(c1)nc1n2CN(CC2CCCO2)CN1Cc1ccccc1 (stereo not drawn)	H69AR growth 86K 25 (no result: PTEN del growth, bCat KO growth)
COc1ccc(C(=O)Nc2nc3c(s2)Cc2cc(OC)ccc2-3)cc1	none
Cc1ccccc1OCCCn1c(=O)sc2ccccc21	none
COc1cc2nc(NCCCN3CCN(C)CC3)n3nc(-c4ccccc4)nc3c2cc1OC	PTEN del growth 1.9, H69AR growth 86K 28, HUVEC prolif 384 25, bCat KO growth 2.2
O=C(NC(=S)Nn1cnc2c(cnn2-c2ccccc2)c1=O)c1ccccc1	none (no result: Lung fibro prol, H69AR growth 86K, HUVEC prolif 384)
CCOC(=O)N1CCC(NC(=O)c2ccc3c(c2)N(Cc2ccccc2)CCS3)CC1	none
Cc1nnc(C)c2c(C)n(C(c3ccccc3)c3ccccc3)c(C)c12	H69AR growth 86K 26
CCOC(=O)c1[nH]c2ccc(OC)cc2c1NC(=O)c1ccc2c(c1)OCO2	none
